Source: ChEMBL document CHEMBL4622949, “A chalcone derivative binds a putative allosteric site of YopH: Inhibition of a virulence factor of Yersinia” (Bioorg Med Chem Lett, 2020)

Key:
[1] = target: T1, Tyrosine-protein phosphatase non-receptor type 22 (Homo sapiens, UniProt Q9Y2R2); experiment: Inhibition of LYP (unknown origin) at 25 uM using pNPP as substrate relative to control
T1 sequence (Q9Y2R2 whole entry): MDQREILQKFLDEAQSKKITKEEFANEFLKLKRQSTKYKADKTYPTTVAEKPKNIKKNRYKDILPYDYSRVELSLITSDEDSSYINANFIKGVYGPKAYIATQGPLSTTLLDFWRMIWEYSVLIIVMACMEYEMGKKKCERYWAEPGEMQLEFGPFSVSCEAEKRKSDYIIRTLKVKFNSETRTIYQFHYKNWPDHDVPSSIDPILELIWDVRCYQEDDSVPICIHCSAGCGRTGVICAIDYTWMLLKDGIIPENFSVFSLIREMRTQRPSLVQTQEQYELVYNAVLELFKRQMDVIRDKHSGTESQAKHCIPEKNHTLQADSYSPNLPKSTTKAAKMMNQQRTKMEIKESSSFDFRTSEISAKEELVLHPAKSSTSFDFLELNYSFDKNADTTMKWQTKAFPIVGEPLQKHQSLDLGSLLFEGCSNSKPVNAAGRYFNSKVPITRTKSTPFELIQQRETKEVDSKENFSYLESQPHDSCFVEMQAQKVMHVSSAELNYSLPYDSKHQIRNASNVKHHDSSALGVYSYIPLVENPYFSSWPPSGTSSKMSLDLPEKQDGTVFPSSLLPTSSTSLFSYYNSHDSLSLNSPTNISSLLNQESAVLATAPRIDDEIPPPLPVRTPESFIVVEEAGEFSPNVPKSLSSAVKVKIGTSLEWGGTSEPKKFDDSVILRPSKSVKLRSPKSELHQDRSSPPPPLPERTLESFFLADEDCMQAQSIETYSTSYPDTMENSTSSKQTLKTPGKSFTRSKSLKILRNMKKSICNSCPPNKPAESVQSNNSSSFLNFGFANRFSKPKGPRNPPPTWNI

[2] = target: T2, Tyrosine-protein phosphatase YopH (Yersinia enterocolitica, UniProt P15273); experiment: Non-competitive mixed inhibition of Yersinia enterocolitica YopH assessed as inhibition constant for enzyme-substrate complex
T2 sequence (P15273 whole entry): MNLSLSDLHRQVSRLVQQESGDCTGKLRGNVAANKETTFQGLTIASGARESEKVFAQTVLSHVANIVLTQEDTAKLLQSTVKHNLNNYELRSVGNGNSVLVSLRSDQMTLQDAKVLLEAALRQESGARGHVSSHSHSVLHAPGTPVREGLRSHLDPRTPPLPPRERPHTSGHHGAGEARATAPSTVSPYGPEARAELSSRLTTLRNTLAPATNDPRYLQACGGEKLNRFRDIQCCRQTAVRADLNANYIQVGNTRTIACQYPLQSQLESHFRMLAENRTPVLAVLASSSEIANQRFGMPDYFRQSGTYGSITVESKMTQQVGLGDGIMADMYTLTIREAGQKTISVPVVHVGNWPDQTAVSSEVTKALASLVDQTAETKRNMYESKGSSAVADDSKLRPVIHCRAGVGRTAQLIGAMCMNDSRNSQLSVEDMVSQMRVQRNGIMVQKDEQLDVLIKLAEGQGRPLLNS
How it was run: (§1)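 Kinetic parameters were derived from Michaelis–Menten plots of YopH activity with and without inhibitor. Ki and α were obtained from a non-competitive mixed-inhibition analysis. Results are means ± SD of three independent experiments.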

[3] = target: T2, Tyrosine-protein phosphatase YopH; experiment: Inhibition of recombinant Yersinia enterocolitica YopH assessed as reduction in conversion of pNPP to nitrophenol and inorganic phosphate using pNPP as substrate by microplate reader assay
How it was run: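 Recombinant YopH phosphatase activity was measured in vitro. Values are the average of individual means ± SD from three independent experiments.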

[4] = target: Tyrosine-protein phosphatase YopH (Yersinia enterocolitica) (UniProt P15273); experiment: Irreversible inhibition of Yersinia enterocolitica YopH assessed as enzyme recovery activity by dilution assay relative to control; design: scale not given: the % may be the effect or the level left
Sequence of Tyrosine-protein phosphatase YopH (Yersinia enterocolitica) (P15273 whole entry): as above
How it was run: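 Reversibility tested by preincubation and dilution: enzyme preincubated with inhibitor, then diluted, and recovered phosphatase activity expressed as a percentage of control.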

[5] = target: T2, Tyrosine-protein phosphatase YopH; experiment: Non-competitive mixed inhibition of Yersinia enterocolitica YopH assessed as inhibition constant; how it was run: as §1

Compound: COc1ccc(OC)c(C(=O)/C=C/c2ccc(C(=O)O)cc2)c1
- inhibition at 25 µM [1]: 15.8%

Compound: O=C(O)c1ccc(/C=C/C(=O)c2cccc3ccccc23)cc1
- inhibition at 25 µM [1]: 10.3%

Compound: COc1ccc(C(=O)/C=C/c2ccc(C(=O)O)cc2)cc1OC
- inhibition at 25 µM [1]: 4.2%

Compound: O=C1COc2ccc(C(=O)/C=C/c3ccc(C(=O)O)cc3)cc2N1
- inhibition at 25 µM [1]: 33.2%

Compound: O=C(O)c1ccc(/C=C/C(=O)n2ccnc2)cc1
- inhibition at 25 µM [1]: 25.7%

Compound: COc1ccc(C(=O)/C=C/c2ccc(C(=O)O)cc2)c(OC)c1
- inhibition at 25 µM [1]: 3.9%

Compound: COc1ccc(C(=O)/C=C/c2ccc(C(=O)O)cc2)cc1
- inhibition at 25 µM [1]: 8.4%

Compound: O=C(/C=C/c1ccc(O)c(O)c1)O[C@@H](C(=O)O)[C@@H](OC(=O)/C=C/c1ccc(O)c(O)c1)C(=O)O [CICHORIC ACID]
- Ki [2]: 12.5 µM
- IC50 [3]: 379 µM
- Activity [4]: 0.6%
- Ki [5]: 68.3 µM

Compound: Cc1ccc(C(=O)/C=C/c2ccc(C(=O)O)cc2)cc1
- inhibition at 25 µM [1]: 9.5%
